This is an account of results in ChEMBL document CHEMBL1146514, “New peptaibols from Mycogone cervina” (J Nat Prod, 2004).

One may read the IC50 as the midpoint of a concentration-inhibition curve. Low readings indicate greater potency, high ones weaker potency.

In assay [1] the test system is Bacillus subtilis. Put plainly: Antimicrobial activity against Bacillus subtilis ATCC 6633 at 100 ug/disk after 24 hrs by standard disk assay. In kind it is functional. Conditions: ATCC 6633, 24 h, read-out: IZ. In a few lines: (§1)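 Bacteria grown on nutrient agar at 37 °C. Test plates seeded with 5×10^5 cells per mL. Compound loaded onto 6 mm filter disks placed on the agar. Inhibition zone diameters read after 24 h.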

Assay [2] concerns Brevibacillus brevis. Description: Antimicrobial activity against Bacillus brevis ATCC 9999 at 100 ug/disk after 24 hrs by standard disk assay. It counts as functional. Conditions: ATCC 9999, 24 h, read-out: IZ. Put shortly: as §1
Assay [3] in a line: Cytotoxicity against human COLO320 cells. In kind it is functional, cell-based. Conditions: COLO 320. In a few lines: (§2)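 Cells were grown and assayed in RPMI 1640 medium, and the IC50 was reported.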
In assay [4] the test system is Micrococcus luteus. Description: Antimicrobial activity against Micrococcus luteus ATCC 21415 at 100 ug/disk after 24 hrs by standard disk assay. In kind it is functional. Conditions: ATCC 21415, 24 h, read-out: IZ. In a few lines:
as §1

In assay [5] the test system is L1210. Description: Cytotoxicity against mouse L1210 cells. It counts as functional, cell-based. Put shortly:
as §2

For assay [6], the system named is L1210. Put plainly: Cytotoxicity against mouse L1210 cells at 100 ug/ml. In kind it is functional, cell-based.

In brackets after ≈: the same amount, converted by molar mass. Activity calls are given as the source filed them. The rule behind the calls is not given here. Where a SMILES comes first, the peptide text is derived from it. [ ]: non-standard residue; d: D form. The star is where a group is joined. X1 = CC(=O)OC[C@H](CC(C)C)N*; Aib = CC(C)(N)C(=O)O

For `CC(=O)N[C@@H](CC(C)C)C(=O)NC(C)(C)C(=O)N1CCC[C@H]1C(=O)NC(C)(C)C(=O)N[C@@H](CC(C)C)C(=O)NC(C)(C)C(=O)N1CCC[C@H]1C(=O)N[C@@H](C)C(=O)NC(C)(C)C(=O)N1CCC[C@H]1C(=O)N[C@H](C(=O)N[C@H](COC(C)=O)CC(C)C)C(C)C` (Ac-L[Aib]P[Aib]L[Aib]PA[Aib]PV-X1), the zone of inhibition at 100 µg/disc came to 11 mm in assay [1], 10 mm in assay [2] and 16 mm in assay [4]. The IC50 in assay [3] was 40 µg/mL (≈ 32.5 µM); in assay [5], 32 µg/mL (≈ 26 µM).
Consider `CC(=O)N[C@@H](CC(C)C)C(=O)NC(C)(C)C(=O)N1CCC[C@H]1C(=O)NC(C)(C)C(=O)N[C@@H](CC(C)C)C(=O)NC(C)(C)C(=O)N1CCC[C@H]1C(=O)N[C@@H](C)C(=O)NC(C)(C)C(=O)N1CCC[C@H]1C(=O)N[C@H](C(=O)N[C@H](CO)CC(C)C)C(C)C` [CERVININ], for which the zone of inhibition at 100 µg/disc was found to be 8 mm in assay [1], 7 mm in assay [2] and 15 mm in assay [4]. The molecule further gave an IC50 in assay [3] of 80 µg/mL (≈ 67.4 µM). In assay [6], the result was inactive.
